Experimental data: ChEMBL document CHEMBL1127795, “Small-molecule immunostimulants. Synthesis and activity of 7,8-disubstituted guanosines and structurally related compounds” (1994)

Key:
Mus musculus [1] = species on record: Mus musculus; test: Effective dose for its ability to act as B-cell mitogens (mitogenicity); Neg indicates a response lower than vehicle control; assay type: functional
How it was run: (§1)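 CBA/CaJ mouse spleen cells (1 × 10⁵/0.2 mL) exposed to graded compound concentrations, dissolved in water or DMSO and diluted in medium, for 24 h. [³H]thymidine then added for a further 24 h; incorporation by scintillation counting. ED50 and maximal response expressed relative to a concurrently run standard (loxoribine in most cases).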

Mus musculus [2] = species on record: Mus musculus; test: Percent of maximum response was tested for its ability to act as B-cell mitogens (mitogenicity); assay type: functional; how it was run: as §1
Mus musculus [3] = species on record: Mus musculus; test: Tested to augment the antibody response of B cells to sheep red blood cell (SRBC) challenge (adjuvanticity); Neg indicates a response lower than vehicle control; assay type: functional, cell-based
How it was run: (§2)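 CBA/CaJ spleen cells depleted of T cells with anti-T cell monoclonal antibody (1:1000, 30 min, 4 °C) then complement (37 °C, 45 min). Cultured ± 0.1% SRBC antigen in serum-containing medium with compound from zero to 10⁻³ M for 4 d. Plaque-forming cells counted in agarose with guinea pig complement. ED50 and maximal response relative to a concurrent standard.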

Mus musculus [4] = species on record: Mus musculus; test: Percent of maximum response was tested to augment the antibody response of B cells to sheep red blood cell challenge; assay type: functional; how it was run: as §2
YAC-1 [5] = test: Stimulation of natural killer (NK) response in Yac-1 cell line (mouse, lymphoma); assay type: functional; settings: read-out: ED50 (the source's name)
YAC-1 [6] = test: Percent of maximum response was tested for its ability to stimulate the natural killer response in murine in vitro cell assays; assay type: functional, Mus musculus
Mus musculus [7] = species on record: Mus musculus; test: Ability to act as B-cell mitogens; assay type: functional; settings: read-out: ED50 (the source's name); how it was run: as §1
Mus musculus [8] = species on record: Mus musculus; test: Augment antibody response of B cells to sheep red blood cell (SRBC) challenge (adjuvanticity); assay type: functional; settings: read-out: ED50 (the source's name); how it was run: as §2
YAC-1 [9] = test: Stimulation of natural killer (NK) response in Yac-1 cell line (mouse, lymphoma); Neg indicates a response lower than vehicle control; assay type: functional, cell-based

Compound | ED50 (Mus musculus [1]) | Max response (Mus musculus [2]) | ED50 (Mus musculus [3]) | Max response (Mus musculus [4]) | EC50 (YAC-1 [5]) | Max response (YAC-1 [6]) | EC50 (Mus musculus [7]) | EC50 (Mus musculus [8]) | ED50 (YAC-1 [9])
Nc1nc(O)c2c(n1)n(C1OC(CO)[C@@H](O)[C@H]1O)c(=O)n2Cc1ccc(Cl)c(Cl)c1 (some centres not stated) | Negative | 0% | Negative | 55% | 110 µM | 15% | – | – | –
CC1OC(n2c(=O)n(C)c3c(O)nc(N)nc32)[C@H](O)[C@@H]1O (some centres not stated) | – | – | Negative | 0% | – | – | – | – | –
CCCn1c(=O)n(C2OC(COP(=O)([O-])[O-])[C@@H](O)[C@H]2O)c2nc(N)nc(O)c21.[Li+].[Li+] (some centres not stated) | – | 57% | – | 76% | – | 15% | 82 µM | 15 µM | Negative
C=CCN1C(=C(C(=O)OCC)C(=O)OCC)N([C@H]2OC(CO)[C@H]3OC(C)(C)O[C@H]32)c2nc(N)nc(O)c21 (some centres not stated) | – | – | Negative | 0% | – | – | – | – | –
C=CCn1c(=O)n(CCc2ccc(OC)c(OC)c2)c2nc(N)nc(O)c21 | – | – | Negative | 0% | – | – | – | – | –
C=CCn1c(=O)n(C2CCC(CO)C2)c2nc(N)nc(O)c21 (configuration not stated) | Negative | 0% | – | 26% | – | – | – | 226 µM | –
C=CCn1c(=O)n([C@@H](CO)OC(CO)CO)c2nc(N)nc(O)c21 | – | 6% | Negative | 0% | – | – | 37 µM | – | –
Nc1nc(O)c2nc(S)n([C@H]3O[C@H](CO)[C@@H](O)[C@H]3O)c2n1 | Negative | 6% | Negative | 8% | – | 0% | – | – | Negative
CCCCCCCCCCn1c(=O)n(C2OC(CO)[C@@H](O)[C@H]2O)c2nc(N)nc(O)c21 (some centres not stated) | Negative | 0% | Negative | 0% | – | – | – | – | –
Nc1nc(O)c2c(n1)n(C1OC(CO)[C@@H](O)[C@H]1O)c(=O)n2CC(=O)c1ccc(Cl)cc1 (some centres not stated) | Negative | 0% | – | 23% | – | – | – | 1620 µM | –
C=CCn1c(=O)n([C@@H]2O[C@H](CO)[C@H]3OC(C)(CCC(=O)OCC)O[C@H]32)c2nc(N)nc(O)c21 (some centres not stated) | Negative | 0% | – | 44% | 150 µM | 19% | – | 139 µM | –
Nc1nc(O)c2c(n1)n(C1OC(CO)[C@@H](O)[C@H]1O)c(=O)n2Cc1ccc(OCc2ccccc2)cc1 (some centres not stated) | – | – | – | 5% | – | 6% | – | 8 µM | Negative
C=CCn1c(=S)n(C2OC(COC(=O)c3ccccc3)[C@H]3OC(C)(C)O[C@@H]23)c2nc(N)nc(O)c21 (some centres not stated) | Negative | 0% | – | 77% | – | – | – | 47 µM | –
Nc1nc(O)c2nc(S)n(COCCO)c2n1 | – | – | Negative | 0% | 3 µM | 26% | – | – | –
Nc1nc(O)c2nc3n(c2n1)COCCO3 | – | – | Negative | 0% | – | 6% | – | – | Negative
Nc1nc(O)c2c(n1)n(C1OC(CO)[C@@H](O)[C@H]1O)c(=O)n2CCN1CCCCC1 (some centres not stated) | Negative | 0% | Negative | 0% | – | – | – | – | –
CCCn1c(=O)n(C2CCC(COC(C)=O)O2)c2nc(NC(C)=O)nc(O)c21 (configuration not stated) | – | 11% | – | 100% | – | 0% | 80 µM | 154 µM | Negative
C=CCn1c(=O)n(CCCCO)c2nc(N)nc(O)c21 | – | 16% | Negative | 12% | – | – | 52 µM | – | –
C=CCn1c(=O)n([C@H]2CO[C@@H](CO)C2)c2nc(N)nc(O)c21 | – | 16% | – | 10% | – | 0% | 272 µM | 83 µM | Negative
